Data as given in ChEMBL document CHEMBL5260830, “Breakthroughs in neuroactive steroid drug discovery” (Bioorg Med Chem Lett, 2018).
In brackets after ≈: the same amount, converted by molar mass.

What was measured:
[1] = Brain concentration in mouse at 10 mg/kg po measured after 30 mins; assay type: ADME, organism-based; conditions: read-out: Ct
In short: (§1)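 Mice were given oral doses of 3, 10 or 30 mg/kg, with a vehicle group. Pentylenetetrazole was used to induce seizures. Percentages of animals with clonic seizure, tonic seizure and death were recorded. Plasma (ng/mL) and brain (ng/g) concentrations were measured in samples collected 30 min after administration.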

[2] = Brain concentration in mouse at 30 mg/kg po measured after 30 mins; assay type: ADME, organism-based; conditions: read-out: Ct; in short: as §1
[3] = Plasma concentration in mouse at 30 mg/kg, po measured after 30 mins; assay type: ADME, organism-based; in short: as §1
[4] = Brain concentration in mouse at 3 mg/kg po measured after 30 mins; assay type: ADME, organism-based; conditions: read-out: Ct; in short: as §1
[5] = Plasma concentration in mouse at 3 mg/kg, po measured after 30 mins; assay type: ADME, organism-based; in short: as §1
[6] = Plasma concentration in mouse at 10 mg/kg, po measured after 30 mins; assay type: ADME, organism-based; in short: as §1
Mus musculus [7] = test: Anticonvulsant activity in PTZ induced mouse assessed as reduction in clonic seizure at 10 mg/kg,po (reference value: 100%); assay type: functional; design: scale not given: the % may be the effect or the level left; in short: as §1
Mus musculus [8] = test: Anticonvulsant activity in PTZ induced mouse assessed as animal death at 3 mg/kg,po (reference value: 80%); assay type: functional; in short: as §1
Mus musculus [9] = test: Anticonvulsant activity in PTZ induced mouse assessed as reduction in tonic seizure at 3 mg/kg,po (reference value: 80%); assay type: functional; design: scale not given: the % may be the effect or the level left; in short: as §1
Mus musculus [10] = test: Anticonvulsant activity in PTZ induced mouse assessed as reduction in clonic seizure at 3 mg/kg,po (reference value: 100%); assay type: functional; design: scale not given: the % may be the effect or the level left; in short: as §1
[11] = target: T1, GABA-A receptor; alpha-1/beta-2/gamma-2 (Homo sapiens, UniProt P14867+P18507+P47870); test: Positive allosteric modulation of human GABAA alpha1beta2gamma2 receptor expressed in Xenopus laevis oocytes by two-microelectrode voltage-clamp assay; assay type: cell-based, Oocyte
T1 sequence (P14867 whole entry): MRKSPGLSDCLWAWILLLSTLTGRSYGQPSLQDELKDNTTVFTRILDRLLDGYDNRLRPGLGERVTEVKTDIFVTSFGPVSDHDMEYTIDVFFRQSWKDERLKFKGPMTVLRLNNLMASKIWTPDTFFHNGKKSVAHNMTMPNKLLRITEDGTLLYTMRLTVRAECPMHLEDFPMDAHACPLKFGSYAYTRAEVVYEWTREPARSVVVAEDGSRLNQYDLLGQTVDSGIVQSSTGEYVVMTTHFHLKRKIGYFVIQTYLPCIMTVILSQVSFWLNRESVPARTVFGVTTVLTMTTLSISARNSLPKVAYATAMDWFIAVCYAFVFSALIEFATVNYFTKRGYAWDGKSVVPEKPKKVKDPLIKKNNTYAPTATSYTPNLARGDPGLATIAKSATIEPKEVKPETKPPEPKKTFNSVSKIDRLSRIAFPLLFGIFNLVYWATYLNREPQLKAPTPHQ
T1 sequence (P47870 whole entry): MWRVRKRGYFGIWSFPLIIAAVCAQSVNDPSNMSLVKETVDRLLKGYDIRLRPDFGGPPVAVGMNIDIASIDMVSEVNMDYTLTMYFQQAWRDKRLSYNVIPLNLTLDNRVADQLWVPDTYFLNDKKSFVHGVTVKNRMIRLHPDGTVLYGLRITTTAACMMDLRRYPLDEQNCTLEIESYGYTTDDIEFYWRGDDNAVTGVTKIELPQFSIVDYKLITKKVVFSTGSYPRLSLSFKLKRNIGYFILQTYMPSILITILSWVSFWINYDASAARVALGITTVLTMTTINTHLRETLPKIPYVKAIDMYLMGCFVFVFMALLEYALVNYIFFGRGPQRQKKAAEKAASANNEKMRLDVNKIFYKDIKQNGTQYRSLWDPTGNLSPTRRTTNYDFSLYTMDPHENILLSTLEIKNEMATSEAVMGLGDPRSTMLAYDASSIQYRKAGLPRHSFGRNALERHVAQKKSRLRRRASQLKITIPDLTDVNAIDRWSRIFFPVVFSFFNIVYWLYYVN
T1 sequence (P18507 whole entry): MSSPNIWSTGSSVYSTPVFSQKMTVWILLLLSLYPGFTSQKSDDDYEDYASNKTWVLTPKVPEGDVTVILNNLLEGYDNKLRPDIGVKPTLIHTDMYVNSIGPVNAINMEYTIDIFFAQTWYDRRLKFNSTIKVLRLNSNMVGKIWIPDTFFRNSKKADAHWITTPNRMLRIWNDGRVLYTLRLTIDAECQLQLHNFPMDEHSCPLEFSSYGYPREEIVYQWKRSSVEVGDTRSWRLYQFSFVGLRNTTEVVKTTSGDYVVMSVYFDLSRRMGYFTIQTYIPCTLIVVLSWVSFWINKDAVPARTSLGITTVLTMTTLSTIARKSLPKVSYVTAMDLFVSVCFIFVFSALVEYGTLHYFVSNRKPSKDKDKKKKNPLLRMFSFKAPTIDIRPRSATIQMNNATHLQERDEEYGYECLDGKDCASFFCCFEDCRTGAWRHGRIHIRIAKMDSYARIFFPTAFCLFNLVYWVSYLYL
In short: (§2)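 PAM activity measured as EC50 in Xenopus oocytes expressing α1β2γ2L or α2β1γ2L GABAA receptors.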

[12] = target: T2, Gamma-aminobutyric acid receptor subunit alpha-2/beta-1/gamma-2 (Homo sapiens, UniProt P18505+P18507+P47869); test: Positive allosteric modulation of human GABAA alpha2beta1gamma2 receptor expressed in Xenopus laevis oocytes by two-microelectrode voltage-clamp assay; assay type: cell-based, Oocyte; in short: as §2
T2 sequence (P18507 whole entry): T1 sequence (P18507 whole entry)
T2 sequence (P18505 whole entry): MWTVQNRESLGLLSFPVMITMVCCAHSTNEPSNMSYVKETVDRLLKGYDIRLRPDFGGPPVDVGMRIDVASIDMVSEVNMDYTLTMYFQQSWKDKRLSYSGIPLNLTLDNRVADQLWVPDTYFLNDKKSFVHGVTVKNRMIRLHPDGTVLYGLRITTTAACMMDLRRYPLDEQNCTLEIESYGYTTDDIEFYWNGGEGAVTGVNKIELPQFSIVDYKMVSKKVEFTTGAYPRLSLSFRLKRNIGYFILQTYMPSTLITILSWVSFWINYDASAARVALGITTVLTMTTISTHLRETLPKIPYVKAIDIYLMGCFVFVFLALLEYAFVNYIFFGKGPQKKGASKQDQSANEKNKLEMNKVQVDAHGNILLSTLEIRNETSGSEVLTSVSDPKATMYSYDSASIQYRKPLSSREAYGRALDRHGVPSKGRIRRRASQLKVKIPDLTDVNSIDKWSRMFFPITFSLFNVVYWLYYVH
T2 sequence (P47869 whole entry): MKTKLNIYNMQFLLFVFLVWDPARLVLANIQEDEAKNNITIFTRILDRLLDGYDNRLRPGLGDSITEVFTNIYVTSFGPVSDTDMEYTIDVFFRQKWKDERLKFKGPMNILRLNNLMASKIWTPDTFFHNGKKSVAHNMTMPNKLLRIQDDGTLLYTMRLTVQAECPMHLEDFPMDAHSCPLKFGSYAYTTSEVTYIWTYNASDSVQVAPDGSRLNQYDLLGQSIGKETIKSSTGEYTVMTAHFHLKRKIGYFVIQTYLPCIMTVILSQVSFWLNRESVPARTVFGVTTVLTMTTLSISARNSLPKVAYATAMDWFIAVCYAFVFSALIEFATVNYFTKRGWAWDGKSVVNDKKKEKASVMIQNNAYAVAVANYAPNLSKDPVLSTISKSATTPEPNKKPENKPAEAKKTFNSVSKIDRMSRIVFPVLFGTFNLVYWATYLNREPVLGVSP

[13] = Solubility of the compound in 45% HPbetaCD; assay type: physicochemical
[14] = Oral availability in rat 3 mg/kg, po; assay type: ADME, organism-based; conditions: in vivo
In short: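 Rat oral bioavailability from dosing at 3 mg/kg p.o. and 1 mg/kg i.v.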

Mus musculus [15] = species on record: Mus musculus; test: Anxiolytic activity in mouse assessed as increase in time spent in open arm by elevated plus maze test; assay type: functional; conditions: read-out: MED
In short: (§3)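 Mice were dosed orally. Anxiolytic activity was tested in the elevated plus maze and reported as minimum effective dose. Anticonvulsant activity was tested against pentylenetetrazole-induced seizures and reported as ED50. Therapeutic indices were given for the anxiolytic and anticonvulsant read-outs against a preliminary mouse safety measure.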

Mus musculus [16] = test: Anticonvulsant activity in PTZ induced mouse administered orally; assay type: functional; conditions: route po; in short: as §3
[17] = Therapeutic index, ratio of AD50 for mouse to MED for anxiolytic activity in mouse assessed as increase in time spent in open arm by elevated plus maze test; assay type: toxicity; conditions: read-out: TI; in short: as §3
[18] = Therapeutic index, ratio of AD50 for mouse to ED50 for anticonvulsant activity in PTZ induced mouse administered orally; assay type: toxicity; conditions: in vivo, route po, read-out: TI; in short: as §3

SMILES | concentration at 0.5 h [1] [ng/g] | concentration at 0.5 h [2] [ng/g] | concentration at 0.5 h [3] [ng/mL] | concentration at 0.5 h [4] [ng/g] | concentration at 0.5 h [5] [ng/mL] | concentration at 0.5 h [6] [ng/mL] | Activity (Mus musculus [7]) [%] | Activity (Mus musculus [8]) [%] | Activity (Mus musculus [9]) [%] | Activity (Mus musculus [10]) [%] | EC50 [11] [nM] | EC50 [12] [nM] | solubility [13] [mM] | bioavailability [14] [%] | minimal effective dose (Mus musculus [15]) [mg/kg] | ED50 (Mus musculus [16]) [mg/kg] | selectivity ratio [17] | selectivity ratio [18]
C[C@@]1(O)CC[C@H]2[C@H](CC[C@@H]3[C@@H]2CC[C@]2(C)[C@@H](C(=O)Cn4nccn4)CC[C@@H]32)C1 | 773 | 1960 | 1690 | 87 | 87 | 703 | 20 | 30 | 40 | 90 | – | – | – | – | – | – | – | –
C[C@@]1(O)CC[C@@]2(C)[C@@H](CC[C@@H]3[C@@H]2CC[C@]2(C)[C@@H](c4cc(CO)on4)CC[C@@H]32)C1 | – | – | – | – | – | – | – | – | – | – | 1200 | 200 | 52 (≈ 20.2 mg/mL) | 77 | ≤ 0.3 | 6 | ≥ 127 | 6
